Data taken from ChEMBL document CHEMBL4007449, “Novel multi-substituted benzyl acridone derivatives as survivin inhibitors for hepatocellular carcinoma treatment” (Eur J Med Chem, 2017).

Assays:
HepG2 = assay: Antiproliferative activity against human HepG2 cells after 48 hrs by MTT assay; format: functional, cell-based; details: HepG2, 48 h
Method in brief: (§1)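 Cells grown in DMEM with 10% FBS at 37 °C, 5% CO2; seeded at 6 × 10^3 cells/well, allowed to attach 12 h, then exposed to compound at final 50, 25, 10, 1 and 0.1 µM for 48 h. MTT (5 mg/mL) added for 4 h, formazan dissolved in DMSO, absorbance read at 490 nm; IC50 taken from the resulting curve.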

MCF7 = assay: Antiproliferative activity against human MCF7 cells after 48 hrs by MTT assay; format: functional, cell-based; details: MCF7, 48 h; method in brief: as §1
[1] = Antiproliferative activity against human QGY7701 cells after 48 hrs by MTT assay; format: cell-based; details: QGY7701, 48 h; method in brief: as §1

Row | Structure (SMILES) | IC50 (HepG2) | IC50 (MCF7) | IC50 [1]
1 | CCc1ccc(CNc2ccc(C(=O)NCCCN(C)C)c3[nH]c4c([N+](=O)[O-])cccc4c(=O)c23)cc1 | 5.78 µM | 4.69 µM | –
2 | COc1cccc2c(=O)c3c(NN)ccc(C(=O)NCCCN(C)C)c3[nH]c12 | 12.3 µM | 14.8 µM | –
3 | COc1cccc2c(=O)c3c(Cl)ccc(C(=O)NCCN(C)C)c3[nH]c12 | 24.7 µM | 18.5 µM | –
4 | COCCNC(=O)c1ccc(NCc2ccc(OC)cc2)c2c(=O)c3cccc(C)c3[nH]c12 | > 50 µM | > 50 µM | –
5 | COc1cccc2c(=O)c3c(NCc4ccccc4)ccc(C(=O)NCCN(C)C)c3[nH]c12 | 5.5 µM | 13.7 µM | –
6 | COc1cc(CNc2ccc(C(=O)NCCN(C)C)c3[nH]c4c([N+](=O)[O-])cccc4c(=O)c23)cc(OC)c1OC | 7 µM | 5.73 µM | –
7 | COc1ccc(CNc2ccc(C(=O)NCCCN(C)C)c3[nH]c4c(N)cccc4c(=O)c23)cc1 | 5.68 µM | 13.4 µM | –
8 | COCCNC(=O)c1ccc(NCc2ccc(C(F)(F)F)cc2)c2c(=O)c3cccc(C)c3[nH]c12 | > 50 µM | > 50 µM | –
9 | COc1cccc(CNc2ccc(C(=O)NCCN(C)C)c3[nH]c4c([N+](=O)[O-])cccc4c(=O)c23)c1 | 8.61 µM | 5.09 µM | –
10 | COc1cc(CNc2ccc(C(=O)NCCN(C)C)c3[nH]c4c(C)cccc4c(=O)c23)cc(OC)c1OC | 4.96 µM | 5.06 µM | –
11 | CN(C)CCCNC(=O)c1ccc(NCc2ccccc2)c2c(=O)c3cccc([N+](=O)[O-])c3[nH]c12 | 2.43 µM | 2.92 µM | 3.97 µM
12 | CN(C)CCNC(=O)c1ccc(NCc2ccccc2)c2c(=O)c3cccc([N+](=O)[O-])c3[nH]c12 | 9.59 µM | 5.61 µM | –
13 | COc1ccc(CNc2ccc(C(=O)NCCN(C)C)c3[nH]c4c(C)cccc4c(=O)c23)cc1 | 2.11 µM | 6.84 µM | 6.91 µM
14 | Cc1cccc2c(=O)c3c(NN)ccc(C(=O)NCCN(C)C)c3[nH]c12 | 8.85 µM | 13 µM | –
15 | COc1ccc(CNc2ccc(C(=O)NCCN(C)C)c3[nH]c4c([N+](=O)[O-])cccc4c(=O)c23)cc1 | 4.5 µM | 1.05 µM | –
16 | COCCNC(=O)c1ccc(NCc2ccccc2)c2c(=O)c3cccc(C)c3[nH]c12 | 17.2 µM | > 50 µM | –
17 | Cc1cccc2c(=O)c3c(NCc4ccccc4)ccc(C(=O)NCCN(C)C)c3[nH]c12 | 7.99 µM | 5.48 µM | –
18 | COc1ccc(CNc2ccc(C(=O)NCCCN(C)C)c3[nH]c4c(OC)cccc4c(=O)c23)cc1 | 10.8 µM | 9.97 µM | –
19 | CN(C)CCNC(=O)c1ccc(N(C)C)c2c(=O)c3cccc([N+](=O)[O-])c3[nH]c12 | 28.6 µM | 3.54 µM | –
20 | COc1ccc(CNc2ccc(C(=O)NCCN(C)C)c3[nH]c4c(Cl)cc(Cl)cc4c(=O)c23)cc1 | 17.5 µM | 17.5 µM | –
21 | CN(C)CCNC(=O)c1ccc(Cl)c2c(=O)c3cccc([N+](=O)[O-])c3[nH]c12 | 14.5 µM | 2.28 µM | –
22 | COc1ccc(CNc2ccc(C(=O)NCCCN(C)C)c3[nH]c4c(C)cccc4c(=O)c23)cc1 | 5.94 µM | 4.12 µM | –
23 | Cc1cccc2c(=O)c3c(Cl)ccc(C(=O)NCCN(C)C)c3[nH]c12 | > 50 µM | > 50 µM | –
24 | COc1ccc(CNc2ccc(C(=O)NCCN(C)C)c3[nH]c4c(OC)cccc4c(=O)c23)cc1 | 5.15 µM | 6.13 µM | –
25 | COc1cc(CNc2ccc(C(=O)NCCN(C)C)c3[nH]c4c(OC)cccc4c(=O)c23)cc(OC)c1OC | > 50 µM | > 50 µM | –
26 | COCCNC(=O)c1ccc(NCc2cccc(OC)c2)c2c(=O)c3cccc(C)c3[nH]c12 | > 50 µM | > 50 µM | –
27 | CN(C)CCCNC(=O)c1ccc(N(C)C)c2c(=O)c3cccc([N+](=O)[O-])c3[nH]c12 | 36.8 µM | 9.29 µM | –
28 | COCCNC(=O)c1ccc(NCc2cc(OC)c(OC)c(OC)c2)c2c(=O)c3cccc(C)c3[nH]c12 | > 50 µM | > 50 µM | –
